# Assay results from different studies.
# pIC50: −log10 of the molar value.
# IRAK4: Interleukin-1 receptor-associated kinase 4 (IRAK4, Homo sapiens, UniProt Q9NWZ3)
# P2RY14: P2Y purinoceptor 14 (P2RY14, Homo sapiens, UniProt Q15391)
Compound,target,test,setting,pIC50
C=CCC1c2ccc(OC)c(OC)c2CN2CCc3cc4c(cc3C12)OCO4 (stereo not shown),"P2X purinoceptor 7 (P2RX7, Homo sapiens, UniProt Q99572)","ion current, patch clamp",,6.33
CNC(=O)c1ccccc1Nc1nc(Nc2ccc(CO)cc2)ncc1C#N,IRAK4,"enzyme activity, inhibitor, radiometric",,6.97
c1coc(-c2n[nH]cc2-c2ccnc3ccccc23)c1,"TGF-beta receptor type-1 (TGFBR1, Homo sapiens, UniProt P36897)","enzyme activity, inhibitor, radiometric",,5.96
O=C(O)c1cc(-c2ccc(-n3ccnn3)cc2)c2ccc(-c3ccc(C(F)(F)F)cc3)cc2c1,P2RY14,"ligand displacement in cells, flow cytometry",,7.61
CNC(=O)c1ccccc1Nc1nc(Nc2ccc(CO)cc2)ncc1C1CC1,IRAK4,"enzyme activity, inhibitor, radiometric",,8.52
COC(=O)/C=C/c1ccc(OCCN(C)c2ccccc2)cc1,"Fatty acid CoA ligase Acsl3 (ACSL3, Homo sapiens, UniProt O95573)","enzyme activity, inhibitor",,< 4.30
Cc1cc2c(cc1C)N[C@H](c1ccccc1)[C@@H](O)C(=O)N2,"Tyrosine-protein kinase JAK3 (JAK3, Homo sapiens, UniProt P52333)","enzyme activity, inhibitor, ELISA",,5.94
O=C(COc1ccccc1)N[C@@H](Cc1c[nH]c2ccccc12)C(=O)O,P2RY14,"cAMP, antagonist",,7.72
CNC(=O)c1ccccc1Nc1nc(Nc2ccc(CO)nc2)ncc1Cl,IRAK4,"enzyme activity, inhibitor, radiometric",,7.68
O=C(O)c1cc(-c2ccc(-c3c[nH]nn3)cc2)c2ccc(-c3ccc(C(F)(F)F)cc3)cc2c1,P2RY14,"ligand displacement in cells, flow cytometry",,8.43
Cc1ccc(OCC(=O)N[C@@H](Cc2c[nH]c3ccccc23)C(=O)OC(C)C)cc1,P2RY14,"cAMP, antagonist",,8.92
O=C(NO)c1ccc(Cn2cnc3c(Nc4cccc([N+](=O)[O-])c4)ncnc32)cc1,"Histone deacetylase 3 (HDAC3, Homo sapiens, UniProt O15379)","enzyme activity, inhibitor, fluorescence",,> 8.70
C#Cc1cnc(Nc2ccnc(CO)c2)nc1Nc1ccccc1S(C)(=O)=NC#N (stereo not shown),IRAK4,"enzyme activity, inhibitor, radiometric",,8.35
Cn1nccc1-c1ccc(-c2cc(C(=O)O)cc3cc(-c4ccc(C(F)(F)F)cc4)ccc23)cc1,P2RY14,"ligand displacement in cells, flow cytometry",,7.31
Nc1ncnc2c1ncn2[C@@H]1O[C@H](CSCC[C@H](N)C(=O)O)[C@@H](O)[C@H]1O,"Histone-lysine N-methyltransferase, H3 lysine-36 specific (NSD1, Homo sapiens, UniProt Q96L73)","enzyme activity, inhibitor",,5.20
C#Cc1cnc(Nc2ccc(CO)nc2)nc1Nc1ccccc1S(C)(=O)=NC#N (stereo not shown),IRAK4,"enzyme activity, inhibitor, radiometric",,8.40
CC(C)OC(=O)[C@H](Cc1c[nH]c2ccccc12)NC(=O)COc1ccccc1,P2RY14,"cAMP, antagonist",,8.36
CN(C)C(=O)c1cc2cnc(Nc3ccc(-c4ccc5c(=O)cc(N6CCOCC6)oc5c4)cc3)nc2n1C1CCCC1,"Cytochrome P450 2D6 (CYP2D6, Homo sapiens, UniProt P10635)","enzyme activity, inhibitor, fluorescence",pH 8,5.37
Cn1ccc(-c2ccc(-c3cc(C(=O)O)cc4cc(-c5ccc(C(F)(F)F)cc5)ccc34)cc2)n1,P2RY14,"ligand displacement in cells, flow cytometry",,7.45
CC(C)OC(=O)[C@H](Cc1c[nH]c2ccccc12)NC(=O)c1ccc2ncccc2c1,P2RY14,"cAMP, antagonist",,7.97
OCc1ccc(Nc2ncc(Cl)c(Nc3ccccc3-c3nccs3)n2)cc1,IRAK4,"enzyme activity, inhibitor, radiometric",,7.58
CC(C)OC(=O)[C@H](Cc1c[nH]c2ccccc12)NC(=O)c1cccs1,P2RY14,"cAMP, antagonist",,7.34
O=C(O)c1cc(-c2ccc(-n3cc(CCO)nn3)cc2)c2ccc(-c3ccc(C(F)(F)F)cc3)cc2c1,P2RY14,"ligand displacement in cells, flow cytometry",,6.82
CNS(=O)(=O)c1ccccc1Nc1nc(Nc2ccc(CO)nc2)ncc1Cl,IRAK4,"enzyme activity, inhibitor, radiometric",,7.90
c1c(N2CCCC2)nc(N2CCCC2)nc1N1CCNCC1,"Caspase-1 (CASP1, Homo sapiens, UniProt P29466)","enzyme activity, inhibitor",with preincubation,6.63
